Published values collected from several papers.
Target: Mitogen-activated protein kinase kinase kinase 2 (MAP3K2, Homo sapiens, UniProt Q9Y2U5)
Residues used in one study (Q9Y2U5 1-619): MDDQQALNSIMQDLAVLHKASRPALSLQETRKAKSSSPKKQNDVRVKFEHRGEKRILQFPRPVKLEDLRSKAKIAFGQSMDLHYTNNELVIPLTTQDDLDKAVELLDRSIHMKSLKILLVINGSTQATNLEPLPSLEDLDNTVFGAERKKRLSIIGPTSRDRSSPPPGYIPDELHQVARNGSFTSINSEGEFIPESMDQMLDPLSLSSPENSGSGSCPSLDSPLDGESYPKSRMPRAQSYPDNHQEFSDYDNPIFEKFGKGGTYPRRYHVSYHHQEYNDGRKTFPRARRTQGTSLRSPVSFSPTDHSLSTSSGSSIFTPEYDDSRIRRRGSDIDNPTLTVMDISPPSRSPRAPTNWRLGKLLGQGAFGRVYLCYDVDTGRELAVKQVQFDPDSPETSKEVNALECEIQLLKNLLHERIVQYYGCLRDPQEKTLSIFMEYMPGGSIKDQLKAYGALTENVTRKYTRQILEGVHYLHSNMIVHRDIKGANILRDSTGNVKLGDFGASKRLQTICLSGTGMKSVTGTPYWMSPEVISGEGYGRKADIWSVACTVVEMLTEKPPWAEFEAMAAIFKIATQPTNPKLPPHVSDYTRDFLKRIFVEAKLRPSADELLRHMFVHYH

CCCCC(=O)Nc1ccc(-c2ccc3ncn(CCC)c(=O)c3c2)cn1
remaining binding (binding, competition with immobilised ligand; 0.5 µM): 100%

C1=C/COCc2cc(ccc2OCCN2CCCC2)Nc2nccc(n2)-c2cccc(c2)COC/1
remaining binding (binding; 0.1 µM): 38%

CC(C)S(=O)(=O)c1ccc2nccc(Nc3ccc4sc(C5CCCC5)nc4c3)c2c1
activity vs control (enzyme activity, inhibitor; 1 µM): 103%

COc1ccc2[nH]c3c4[nH]c5ccc(OC)cc5c4c4c(c3c2c1)C(=O)NC4=O
remaining binding (binding, competition with immobilised ligand; 1 µM): 85%

Cc1cc(O)c(-c2ccc([C@@H](C)CN(C)C)cc2)c2c1[nH]c(=O)c1sccc12
inhibition (enzyme activity, inhibitor; 0.1 µM): -1.76%

COc1ccc2oc(-c3ccc4nc(N)oc4c3)c/c(=N\c3ccccc3NC(=O)CCN)c2c1
remaining binding (binding; 1 µM): 101%

C=CC(=O)N1CCC([C@@H]2CCNc3c(C(N)=O)c(-c4ccc(Oc5ccccc5)cc4)nn32)CC1
inhibition (enzyme activity, inhibitor; 1 µM): 39%

CN1CCN(C(=O)c2ccc(NC(=O)Nc3ccc(N(C)c4ccnc(Nc5ccc(CS(C)(=O)=O)cc5)n4)cc3)cc2)CC1
remaining binding (binding, competition with immobilised ligand; 1 µM): 38%

CO[C@@H]1[C@H](N(C)C(=O)c2ccccc2)C[C@H]2O[C@]1(C)n1c3ccccc3c3c4c(c5c6ccccc6n2c5c31)C(=O)NC4
inhibition (enzyme activity, inhibitor; 1 µM): 94%

C#Cc1cc(-c2cc(Nc3nc(N[C@@H](C)c4ccc(F)cn4)ncc3Cl)n[nH]2)ccc1C=O
inhibition (enzyme activity, inhibitor; 0.2 µM): 55.2%
